The nature of series [1]: folding enthalpy; higher = less favourable; fluorescence melt of hairpins on a sequencing array, two-state fit. The following applies: sodium 0.088 M. The procedure, abridged: (§1)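 To match UV melts, fitted temperatures were raised by 9.35 °C. These fits were bootstrapped two-state models that gave melting temperature and folding enthalpy, combined by inverse variance over four replicates. The input was normalised Cy3 fluorescence of library hairpins with annealed Cy3 and quencher oligos on a sequenced MiSeq flow cell, imaged in 50 mM Na-HEPES pH 8.0, 25 mM NaCl in 2.5 °C steps up to 60 °C.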

Series [2] is described as follows: melting temperature; fluorescence melt of hairpins on a sequencing array, two-state fit, raised by 9.35 °C to match UV melts. As to conditions: sodium 0.088 M. The method in brief:
as §1

Turning to CGGTCGGAAACGACACCG ((((((....)))..))), the folding enthalpy in series [1] was -11 kcal/mol. In addition, the Tm in series [2] was 38 °C.
On to GTTGCGGGAAACCGTAAC (((.(((....))).))), for which the folding enthalpy in series [1] was -34.3 kcal/mol. Besides, in series [2], the Tm came out at 51.2 °C.
As to GAGGACGAAAGTCAACTC ((((((....)))..))), the folding enthalpy in series [1] was -19.7 kcal/mol. For the same sequence, the Tm in series [2] was 38.2 °C.
In the same order, the values of GAAAACCGAAAGGTATTC (((.(((....))).))) are -23.5 kcal/mol and 37.5 °C.
For GGGTCTCGAAAGAGCCC (((.(((....)))))), the folding enthalpy in series [1] was -32 kcal/mol. In addition, the Tm in series [2] was 58.2 °C.
In the same order, the values of GTACCACGAAAGTGCTAC (((.(((....))).))) are -13.7 kcal/mol and 33.6 °C.
With GTGCGTCGAAAGACCCAC (((.(((....))).))), in series [1], the folding enthalpy is -26.2 kcal/mol. The Tm in series [2] is 45.8 °C.
In the same order, the values of GGCCAAGGAAACTTGGTC (.(((((....))))).) are -35.1 kcal/mol and 53.3 °C.
On to GTAGAATCGAAAGATTAC (((..(((....)))))), for which the folding enthalpy in series [1] is -11 kcal/mol. For the same sequence, the Tm in series [2] amounted to 27.3 °C.
For the sequence GAACCCGAAAGGGTGTTC ((((((....)))..))), the folding enthalpy in series [1] was -11.6 kcal/mol. In series [2], the Tm is 47.8 °C.
In the same order, the values of GACTGCGCGAAAGCGGTC (((..(((....)))))) are -11.3 kcal/mol and 48 °C.
Take GATCCTAGTTAGGATC ((((((....)))))): the folding enthalpy in series [1] is -33.7 kcal/mol. Moreover, the Tm in series [2] was determined as 51.7 °C.
In the same order, the values of GCAGGAGGAAACTTCTGC ((((.((....)).)))) are -39.5 kcal/mol and 49.9 °C.
Turning to GATCGGCTACCGATC ((((((...)))))), the folding enthalpy in series [1] is -33.9 kcal/mol. Moreover, the Tm in series [2] came to 56 °C.
On to CGCGGACAATCCGCG ((((((...)))))), for which the folding enthalpy in series [1] is -26.4 kcal/mol. Further, in series [2], the Tm worked out at 67.7 °C.
Take GCGATGGCTCGC ((((....)))): the folding enthalpy in series [1] was -19.2 kcal/mol. For the same sequence, in series [2], the Tm worked out at 47.8 °C.
As to CGGTCCGGAAACGGCCCG (((.(((....))).))), the folding enthalpy in series [1] is -29.4 kcal/mol. Besides, the Tm in series [2] turned out to be 55.1 °C.
As to GCCTTTGGAAACAAGGGC (((.(((....))).))), the folding enthalpy in series [1] is -40.2 kcal/mol. In addition, in series [2], the Tm is 48.9 °C.
As to GCAAATGGAAACACTTGC ((((.((....)).)))), the folding enthalpy in series [1] was -31.5 kcal/mol. Moreover, the Tm in series [2] stood at 33.9 °C.
In the same order, the values of GCAGTGGGAAACTGCTGC ((((..(....)..)))) are -27.6 kcal/mol and 58.1 °C.
In the same order, the values of GGAGCGACGAAAGTCTCC (((..(((....)))))) are -13.9 kcal/mol and 36.6 °C.
On to GCGTACGCACGC ((((....)))), for which the folding enthalpy in series [1] was -17.1 kcal/mol. The Tm in series [2] stood at 56.9 °C.
In the same order, the values of GGTCTGGAAACAGACC ((((((....)))))) are -38 kcal/mol and 63.9 °C.
In the same order, the values of GCCTACGAAAGTAGGGC ((((((....))).))) are -16.4 kcal/mol and 61.8 °C.
In the same order, the values of GATCAGCGCTCTGATC ((((((....)))))) are -33.9 kcal/mol and 50.4 °C.
Regarding GAGTCCCGAAAGGGGCTC (((.(((....))).))), the folding enthalpy in series [1] was -28.9 kcal/mol. For the same sequence, the Tm in series [2] came out at 69.2 °C.
In the same order, the values of GCAACGCGAAAGCGTCGC ((.((((....)))).)) are -22.2 kcal/mol and 64.7 °C.
In the same order, the values of GATCCCTCCGGGGATC ((((((....)))))) are -31.3 kcal/mol and 65.3 °C.
Consider GAGCCTGGAAACAAGCTC ((((.((....)).)))), for which the folding enthalpy in series [1] is -29.8 kcal/mol. Besides, the Tm in series [2] was 38.6 °C.
Turning to GCCTGGCGAAAGCGATGC ((.(.((....)).).)), the folding enthalpy in series [1] was -6.61 kcal/mol. The Tm in series [2] stood at 37 °C.
Regarding GACGTCGGAAACAACGTC (((((.(....).))))), the folding enthalpy in series [1] is -30.5 kcal/mol. The Tm in series [2] is 45.2 °C.
As for GACCGCGAAAGCGGGTC ((((((....))).))), the folding enthalpy in series [1] is -11.9 kcal/mol. Moreover, the Tm in series [2] was found to be 68.8 °C.
For GCAATAGCGAAAGCTTGC (((..(((....)))))), the folding enthalpy in series [1] is -24.7 kcal/mol. For the same sequence, in series [2], the Tm was found to be 48.7 °C.
In the same order, the values of GCGGCAACGAAAGTTCGC (((..(((....)))))) are -21.3 kcal/mol and 45.1 °C.
On to GTTTTCGAAAGAAAAAAC ((((((....)))..))), for which, in series [1], the folding enthalpy is -11.1 kcal/mol. In series [2], the Tm came out at 29.8 °C.
In the same order, the values of GAGATGCGAAAGCAGCTC (((.(((....))).))) are -34.6 kcal/mol and 69.1 °C.
As to GCGGTTGGAAACAACCAC (.(((((....))))).), the folding enthalpy in series [1] is -14.8 kcal/mol. Moreover, in series [2], the Tm is 44.8 °C.
In the same order, the values of GTTCCCGAAAGGGGCAAC ((((((....)))..))) are -9.18 kcal/mol and 30.2 °C.
For GCTGACGGAAACGCCAGC ((((.((....)).)))), in series [1], the folding enthalpy was -42.1 kcal/mol. Also, the Tm in series [2] was found to be 55.3 °C.
With GAGCTCCCGAAAGGGCTC (((..(((....)))))), the folding enthalpy in series [1] was -17.7 kcal/mol. For the same sequence, the Tm in series [2] was determined as 44.4 °C.
In the same order, the values of GGGGTTGGAAACAGCCTC (.((.((....)).)).) are -21.6 kcal/mol and 39.1 °C.
In the same order, the values of GTTAACGCGAAAGCGAAC (((..(((....)))))) are -8.96 kcal/mol and 32.9 °C.
In the same order, the values of GGATGGGGAAACCCGTTC (.(.(((....))).).) are -16.5 kcal/mol and 36.1 °C.
Take GAACGTGGAAACACGTCC (.(((((....))))).): the folding enthalpy in series [1] is -13.6 kcal/mol. Also, the Tm in series [2] was 41.3 °C.
Consider GAGCGCGGAAACGTGCTC ((((.((....)).)))), for which, in series [1], the folding enthalpy is -32.3 kcal/mol. In addition, the Tm in series [2] was 65.6 °C.
Regarding GATCTCTATGGAGATC ((((((....)))))), the folding enthalpy in series [1] was -42.8 kcal/mol. In addition, the Tm in series [2] is 54.9 °C.
In the same order, the values of GCTGTGCGAAAGCTCCGC ((.(.((....)).).)) are -14.5 kcal/mol and 40 °C.
GATGCGGGAAACCACACC (.((.((....)).)).): the folding enthalpy in series [1] was -12.4 kcal/mol. Also, the Tm in series [2] worked out at 26.7 °C.
GAATCGCGAAAGCGTTTC (((.(((....))).))): the folding enthalpy in series [1] was -21.9 kcal/mol. In series [2], the Tm stood at 46.2 °C.
As to GGCCTTCGAAAGAAGCC (((.(((....)))))), the folding enthalpy in series [1] is -27.6 kcal/mol. Moreover, the Tm in series [2] is 51.4 °C.
In the same order, the values of CGACTGCGGAAACGCTCG (((..(((....)))))) are -12.5 kcal/mol and 32.7 °C.
Regarding CGGCTCGGAAACGAACCG (((.(((....))).))), the folding enthalpy in series [1] is -44.5 kcal/mol. Moreover, the Tm in series [2] came to 51 °C.
For the sequence GCTTGCGAAAGCAAAGC ((((((....))).))), in series [1], the folding enthalpy was -22.8 kcal/mol. Further, the Tm in series [2] is 61.4 °C.
In the same order, the values of GGAGCACCGAAAGGTTCC (((..(((....)))))) are -11.3 kcal/mol and 30.2 °C.
In the same order, the values of GCGTAGCGAAAGCTCTGC ((..(((....)))..)) are -7.19 kcal/mol and 43.8 °C.

(Values after the array DNA melting data of Ke et al. (doi:10.1101/2024.01.08.574731).)
